Results from paper PMC7719619 (Angewandte Chemie (International ed. in English), 2020).
In brackets after ≈: the same amount, converted by molar mass. Square brackets hold non-standard residues; d marks the D form. Peptide text beside a SMILES is read from it. Gly(N-CH2-oxan-4-yl) = O=C(O)CNCC1CCOCC1; NCyclohexylmethylGly = O=C(O)CNCC1CCCCC1; NMeL = CN[C@@H](CC(C)C)C(=O)O; NMeA = CN[CH](C)C(=O)O; NEtG = CCNCC(=O)O

Columns and labels:
physchem = format: physicochemical
MDCK permeability = format: in vitro ADME; settings: dog
P-gp = P-gp (Homo sapiens, UniProt P08183); test: P-gp efflux ratio; format: in vitro ADME; settings: not told
[1] = format: in vitro ADME; settings: microsomes
[2] = format: in vitro ADME; settings: serum
oral bioavailability = format: in vivo; settings: mouse; for bioavailability: in vivo, po, Oral bioavailability, No inhib., no inhibitors, mean (two individual values)
Summary of the method: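 Oral dosing in mice with no pretreatment by CYP or P-gp inhibitor. Oral bioavailability (F) reported as the mean of two independent experiments, with the individual values also given.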

[3] = pH 6.8, aqueous solubility at pH 6.8

Sequence of P-gp (P08183 whole entry): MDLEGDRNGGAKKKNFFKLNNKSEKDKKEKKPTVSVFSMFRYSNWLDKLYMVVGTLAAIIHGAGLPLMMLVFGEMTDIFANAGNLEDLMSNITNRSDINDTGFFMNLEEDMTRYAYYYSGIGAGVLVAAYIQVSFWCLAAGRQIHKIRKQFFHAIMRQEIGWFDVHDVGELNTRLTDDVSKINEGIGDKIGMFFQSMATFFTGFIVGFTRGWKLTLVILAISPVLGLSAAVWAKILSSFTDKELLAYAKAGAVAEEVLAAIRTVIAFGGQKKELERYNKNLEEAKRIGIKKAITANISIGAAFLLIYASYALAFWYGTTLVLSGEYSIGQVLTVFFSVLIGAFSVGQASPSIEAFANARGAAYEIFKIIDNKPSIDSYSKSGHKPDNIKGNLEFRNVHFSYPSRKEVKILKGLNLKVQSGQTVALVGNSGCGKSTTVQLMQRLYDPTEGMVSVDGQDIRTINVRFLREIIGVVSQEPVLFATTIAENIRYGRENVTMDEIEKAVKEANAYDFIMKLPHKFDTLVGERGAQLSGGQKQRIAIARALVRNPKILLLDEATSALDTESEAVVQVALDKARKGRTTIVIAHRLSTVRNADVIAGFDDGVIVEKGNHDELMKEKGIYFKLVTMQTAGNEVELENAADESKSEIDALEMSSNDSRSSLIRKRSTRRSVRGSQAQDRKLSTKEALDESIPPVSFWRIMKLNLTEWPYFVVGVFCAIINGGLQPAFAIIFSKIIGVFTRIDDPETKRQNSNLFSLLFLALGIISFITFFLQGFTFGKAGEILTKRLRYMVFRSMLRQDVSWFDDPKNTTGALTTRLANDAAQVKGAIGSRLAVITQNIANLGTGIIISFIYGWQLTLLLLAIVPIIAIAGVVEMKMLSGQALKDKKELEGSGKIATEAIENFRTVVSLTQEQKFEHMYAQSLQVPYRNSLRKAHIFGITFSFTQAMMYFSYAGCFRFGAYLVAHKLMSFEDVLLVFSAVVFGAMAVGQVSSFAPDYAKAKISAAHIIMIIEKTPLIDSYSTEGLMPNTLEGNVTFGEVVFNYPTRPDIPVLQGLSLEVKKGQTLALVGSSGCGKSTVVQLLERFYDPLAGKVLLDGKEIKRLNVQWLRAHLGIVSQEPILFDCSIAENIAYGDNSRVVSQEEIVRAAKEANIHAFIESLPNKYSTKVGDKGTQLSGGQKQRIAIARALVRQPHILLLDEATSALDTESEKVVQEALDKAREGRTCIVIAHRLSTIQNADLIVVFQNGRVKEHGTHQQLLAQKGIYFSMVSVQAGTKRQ

SMILES	solubility (physchem; pH 1.2, aq. sol. pH 1.2)	aq. sol. pH 6.8 (physchem)	Papp (MDCK permeability)	efflux ratio (P-gp)	microsomal stability [1]	fraction unbound [2]	oral BA (F) (oral bioavailability; 3 mg/kg, no CYP or P-gp inhibition)	bioavailability (oral bioavailability)	solubility (physchem; pH 6.8, aq. sol. pH 6.8)	solubility (physchem; [3])	aq. sol. pH 1.2 (physchem; pH 1.2)
CCN1CC(=O)NC(CC(C)C)C(=O)N(C)C(C)C(=O)NC(CC(C)C)C(=O)N2CCCC2C(=O)N(CC2CCOCC2)CC(=O)NC(CC(C)C)C(=O)N(C)C(C)C(=O)NC(C)C(=O)N2CCCC2C1=O (stereo not drawn) [A03] (cyclo([NEtG]L[NMeA]LP[Gly(N-CH2-oxan-4-yl)]L[NMeA]AP); configuration not given here)	1800 µg/mL (≈ 1770 µM)	1900 μg/mL	0.4 ×10⁻⁶ cm/s	6.4	64%	0.31	1%	1%	–	–	–
CCN1CC(=O)NC(CC(C)C)C(=O)N(C)C(C)C(=O)NC(CC(C)C)C(=O)N2CCCC2C(=O)N(CC2CCCCC2)CC(=O)NC(CC(C)C)C(=O)N(C)C(C)C(=O)NC(Cc2ccccc2)C(=O)N2CCCC2C1=O (stereo not drawn) [A08] (cyclo([NEtG]L[NMeA]LP[NCyclohexylmethylGly]L[NMeA]FP); configuration not given here)	2.5 µg/mL (≈ 2.29 µM)	–	24.7 ×10⁻⁶ cm/s	8.5	33%	< 0.002	–	5%	6.8 µg/mL (≈ 6.24 µM)	7 µg/mL (≈ 6.43 µM)	–
CCN1CC(=O)N[C@@H](CC(C)C)C(=O)N(C)[C@@H](C)C(=O)N[C@@H](CC(C)C)C(=O)N2CCC[C@@H]2C(=O)N(CC2CCOCC2)CC(=O)N[C@@H](CC(C)C)C(=O)N(C)[C@@H](C)C(=O)N[C@@H](Cc2ccccc2)C(=O)N2CCC[C@@H]2C1=O [A09] (cyclo([NEtG]L[NMeA]L[dP][Gly(N-CH2-oxan-4-yl)]L[NMeA]F[dP]))	590 µg/mL (≈ 541 µM)	640 μg/mL	–	46.9	67%	0.02	–	2%	–	–	–
CCN1CC(=O)N[C@@H](CC(C)C)C(=O)N2CCC[C@@H]2C(=O)N(C)[C@@H](CC(C)C)C(=O)N[C@@H](C)C(=O)N(CC2CCCCC2)CC(=O)N[C@@H](Cc2ccccc2)C(=O)N2CCC[C@@H]2C(=O)N(C)[C@@H](CC(C)C)C(=O)N[C@@H](C)C1=O [B08] (cyclo([NEtG]L[dP][NMeL]A[NCyclohexylmethylGly]F[dP][NMeL]A))	–	210 μg/mL	–	–	53%	–	–	–	–	210 µg/mL (≈ 193 µM)	210 μg/mL
CCN1CC(=O)N[C@@H](CC(C)C)C(=O)N2CCC[C@@H]2C(=O)N(C)[C@@H](CC(C)C)C(=O)N[C@@H](C)C(=O)N(CC2CCOCC2)CC(=O)N[C@@H](Cc2ccccc2)C(=O)N2CCC[C@@H]2C(=O)N(C)[C@@H](CC(C)C)C(=O)N[C@@H](C)C1=O [B09] (cyclo(A[NEtG]L[dP][NMeL]A[Gly(N-CH2-oxan-4-yl)]F[dP][NMeL]))	2100 µg/mL (≈ 1920 µM)	2200 μg/mL	–	–	90%	–	–	1%	–	–	–
